TRAIL sens C8: sensitizes caspase-8 expressing cells to TRAIL. NB7+C8 cells + TRAIL, ATPlite viability luminescence. inhibition (viability loss, TRAIL sensitization), % at 10 µM. 360,000 tested, 1% active;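 active means compounds causing at least 50% loss of cell viability in the single-dose screen, relative to plate controls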
PPC-1+TRAIL kill: compounds killing PPC-1 cancer cells with TRAIL present (potentiator screen, no TRAIL-free arm). PPC-1 cells + TRAIL, ATPLite viability luminescence. cell killing (% activity), % at 4 µM or 5 µM. 220,000 tested, 0.41% active;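 active means cell killing above 50% in the first pass at 4 µM, then a duplicate retest at 5 µM averaging 50% or more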;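 further: plate controls were cells with TRAIL plus DMSO for no effect and medium-only wells lacking cells for full effect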
FLuc inh counter: Photinus pyralis luciferase inhibition counter-screen; AID 1006; ATPLite firefly luciferase biochemical luminescence, 10 min; inhibition, % at 10 µM; P08659; 200,000 tested, 1.5% active;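 active means inhibition above about 50% when tested at 10 µM, limit read from the data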
Target sequence (P08659 whole entry, looked up): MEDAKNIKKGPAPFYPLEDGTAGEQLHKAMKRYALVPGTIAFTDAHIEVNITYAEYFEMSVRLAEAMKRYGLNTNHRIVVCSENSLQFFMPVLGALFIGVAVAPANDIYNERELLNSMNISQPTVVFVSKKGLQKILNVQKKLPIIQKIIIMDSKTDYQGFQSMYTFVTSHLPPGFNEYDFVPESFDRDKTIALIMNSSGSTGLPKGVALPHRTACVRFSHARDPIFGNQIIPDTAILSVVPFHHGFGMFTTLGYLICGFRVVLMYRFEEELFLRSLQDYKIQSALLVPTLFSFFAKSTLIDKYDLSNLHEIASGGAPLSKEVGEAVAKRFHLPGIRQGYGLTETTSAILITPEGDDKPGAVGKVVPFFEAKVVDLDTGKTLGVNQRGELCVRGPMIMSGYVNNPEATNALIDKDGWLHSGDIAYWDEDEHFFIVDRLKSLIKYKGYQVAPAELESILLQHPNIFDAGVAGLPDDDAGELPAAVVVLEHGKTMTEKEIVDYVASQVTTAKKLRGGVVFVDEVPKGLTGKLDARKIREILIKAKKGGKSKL
FLuc stim CS: affects firefly luciferase, flagging false hits in luciferase stimulation screens | P08659 | AID 1027 | activation factor at 10 µM | ATPlite luciferase biochemical, luminescence, 10 min; 0 = ATP-free wells, 1 = DMSO control | 200,000 tested, under 10 active;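 active means luciferase activation factor, scaled between plate controls, of at least 2 with compound at 10 µM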
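System: luciferase plus luciferin reagent, cell-free; medium: PBS as buffer for the ATP substrate; dosing: test compounds dosed from 2 mM stocks in 100% DMSO; timing: 10 min post-reagent at room temperature; measured by: luminescence measurement of luciferase light output; evaluation: luciferase activation, seen as luminescence increase over controls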
The depositor's hits bear a star; . = no result given. An excerpt weighted towards active compounds, which were near 1.6% of everything screened.

SMILES	TRAIL sens C8	PPC-1+TRAIL kill	FLuc inh counter	FLuc stim CS
Cc1c(C(=O)/C=C/c2cccs2)oc2ccc(F)cc12	12	18	84*	0.2
CN(C)c1ccc(C=C2SC(=S)NC2=O)cc1	47	.	.	.
Cc1ccc2nc3sc(C(=O)NCc4ccco4)c(N)c3cc2c1	21	10	50*	0.5
O=C(Nc1cccc2nsnc12)c1cc2c(cc1Cl)Sc1nccn1S2(=O)=O	1	.	.	.
O=C(NC1CCCCC1)C(c1cccnc1)N(C(=O)CCl)c1ccc(F)cc1 (configuration not stated)	94*	1	-8	1.1
CC(=O)N1CCc2cc(S(=O)(=O)CCC(=O)N(C)c3cc(C)ccc3C)ccc21	-20	.	.	.
COc1cc(OC)cc(C(=O)OCC(=O)c2cc(C)n(CC3CCCO3)c2C)c1 (configuration not stated)	15	.	.	.
CCOc1ccc(-c2nc(-c3cccnc3)no2)cc1	58*	32	71*	0.3
CC(C)(C)OC(=O)N/N=C\c1ccc[nH]1	2	28	62*	0.4
Cc1ccc(-c2cc3ccccc3nc2N2CCCC2)cc1	-12	4	-5	1
Cn1c(NCCc2ccncc2)nc2cc(-c3ccsc3)sc2c1=O	15	.	.	.
Cc1ncsc1C(=O)Nc1nc2c(s1)CCCC2	13	17	45	0.5
CCCCOc1ccc(C)cc1CN(CCO)CCO	4	-9	1	1
O=C1/C(=C/Nc2ccc3c(c2)OCO3)CCc2ccccc21	86*	27	94*	0.1
Cc1cc(C)c2nc(Nc3nc(-c4ccccc4)cc(=O)[nH]3)nc(C)c2c1	14	16	.	.
O=C(Nc1ccc2ccccc2c1)c1ccc(Cl)cc1	57*	.	.	.
Oc1ccc(Br)cc1C=Nc1ccc(Cl)cc1	1	17	-7	1.1
COc1ccc(-c2nc(-c3ccc(NC(=O)c4ccncc4)cc3)no2)cc1OC	66*	7	-8	1.1
Cc1ccc(O)c(N=CC2=C(O)c3ccccc3C2=O)c1	23	17	32	0.7
COC(=O)C1=C(C)N(Cc2ccccc2)C(=NCc2cccc(C(F)(F)F)c2)N[C@H]1c1cccc(F)c1	48	.	.	.
Cc1ccsc1/C=C1\CCc2ccccc2C1=O	79*	50	92*	0.1
CCc1nc2c(OCC(=O)N3CCOCC3)cccn2c1N(C=O)Cc1ccccc1	-14	.	.	.
Cc1ccc(/C(N)=N/OC(=O)c2ccc3ccccc3c2)cc1	90*	.	.	.
Cc1nn(-c2ccccc2)c(Cl)c1C(=O)N1CCN(c2ncnc3c2cnn3-c2ccccc2)CC1	73*	32	-8	1.1
O=C(Nc1ccccc1C(=O)N/N=C/c1ccc(F)cc1)c1ccccc1Br	8	16	74*	0.3
SMILES	TRAIL sens C8	PPC-1+TRAIL kill	FLuc inh counter	FLuc stim CS
CNC1=C(N(C(C)=O)c2ccc(Br)cc2)C(=O)c2ccccc2C1=O	92*	68*	1	1
CCN(CC)c1ccc(/C=N/O)cc1	5	7	18	0.8
O=C(Cc1nc2ccccc2[nH]c1=O)c1ccccc1	42	26	58*	0.4
CCC(=O)Nc1ccc(C(=O)OCc2ccccc2)cc1	2	9	-3	1
Cc1ccc2nc(-c3ccccc3)nn2c1	76*	.	.	.
O=[N+]([O-])c1ccc(-[n+]2ccc3ccccc3c2)c([N+](=O)[O-])c1	55*	.	.	.
CCCCNc1nc(N)nc(-c2cc(Cl)ccc2O)n1	29	12	21	0.8
CCOC(=O)[C@]12CCC=C1N(Cc1cccc3ccccc13)C(=O)[C@H](CC(=O)NCC13CC4CC(CC(C4)C1)C3)C2	6	.	.	.
COC(=O)[C@]1(C)CCC[C@@]2(C)C3CC[C@@]4(C)C[C@]3(CCC21)CC(=O)N4 (some centres not stated)	-6	.	.	.
c1c2c(cc3sc(N4CCCCC4)nc13)OCO2	47*	50	80*	0.2
Cc1cc(NCCCN2CCOCC2)n2ncc(-c3ccc(Cl)cc3)c2n1	27	-19	-1	1
COc1ccc(NC(=O)Nc2ccc(CC(=O)O)cc2)cc1	11	5	22	0.8
Nc1c(-c2cccc(Cl)c2)cnn1-c1ccccc1	10	.	.	.
Cc1ccnc(NC(=O)c2sc3ccccc3c2Cl)c1	92*	76*	92*	0.1
O=C(O)c1cccc(N/N=C/c2sc(N3CCOCC3)nc2-c2ccccc2)c1	20	5	60*	0.4
COc1cccc(CNc2ncc(Br)cc2Br)c1O	-6	-7	8	0.9
COc1ccc(C(=O)Nc2cccc(/C=C/c3nc4ccccc4c(=O)[nH]3)c2)cc1	76*	9	.	.
O=C(CC[C@H]1O[C@@H](n2cnc3c(NC(=O)c4ccccc4)ncnc32)[C@H](O)[C@@H]1O)NCc1ccc2c(c1)OCO2	12	.	.	.
O=C(N/N=C/c1ccccc1)c1ccc2c(c1)OCO2	56*	.	.	.
COc1cccc(/C=N/Nc2nc3ccccc3n3cnnc23)c1	24	19	-9	1.1
Nc1ccn([C@@H]2O[C@H](CNC(=O)[C@@H](Cc3cn(COCc4ccccc4)cn3)NC=O)[C@@H](O)[C@H]2O)c(=O)n1	2	.	.	.
c1nc(SSc2ncnc3nc[nH]c23)c2[nH]cnc2n1	73*	.	.	.
Cc1cccc(/C=C\c2nc3ccccc3c(=O)[nH]2)c1	58*	38	73*	0.3
C#CCOCCOCCOCCNc1nc(N2CCN(C(=O)CCCCCCCCCCNC(=O)[C@H](CCC(=O)O)n3cc(CCCCCN)nn3)CC2)nc(N2CCN(C(=O)CCCCCCCCCCNC(=O)[C@@H]([C@H](C)O)n3cc(C)nn3)CC2)n1	-7	.	.	.
CCC(=O)Nc1ccc(NC(=O)c2ccccn2)cn1	21	19	42	0.6
SMILES	TRAIL sens C8	PPC-1+TRAIL kill	FLuc inh counter	FLuc stim CS
Oc1ccccc1-c1cc(-c2ccccc2)no1	45*	17	51*	0.5
COc1ccc(/C=C2\CC/C(=C\c3ccc(OC)c(OC)c3)C2=O)cc1OC	64*	39	66*	0.3
O=C(CCl)N(c1ccc(Cl)cc1)c1c[nH]c2ccccc12	89*	34	4	1
CCS(=O)(=O)N1CCC(N2CCC(C)CC2)CC1	9	7	.	.
O=C(NN=Cc1c(O)ccc2ccccc12)c1ccc2c(c1)OCO2	34	.	.	.
CN(C)c1ccc(N=Nc2ccccc2C(=O)OCC(=O)NC2CCCC2)cc1	20	29	59*	0.4
CCOC(=O)c1c(-n2cccc2)sc2c1CCCC2=O	3	21	-4	1
O=C(NCC1CCCO1)c1cc(-c2ccc(Cl)cc2Cl)on1 (configuration not stated)	45	45	71*	0.3
Cc1ccccc1C(=O)Nc1nnc(SCC(=O)NC2CC2)s1	53*	.	.	.
CN1CCc2c(sc(NC(=O)c3ccc([N+](=O)[O-])o3)c2C(N)=O)C1	60*	.	.	.
O=C(Nc1ccc2c(c1)OCCO2)c1coc2ccccc2c1=O	-2	0	97*	0
